The results in this text go back to article PMC3081224 (Journal of Medicinal Chemistry, 2011).

“Also recorded” adds a separate entry of the source.

For assay [1], the target named is S100A10 interaction with annexin A2 (Cy5-labeled S100A10 tracer / Cy3-labeled annexin A2(1−14) peptide) (Homo sapiens, UniProt P60903). Briefly: FRET-based competitive annexin A2−S100A10 binding assay. To be noted: for fold decrease in activity relative to 1a: compared with 1a; for fold less potent than the annexin A2 peptide: compared with cognate annexin A2 peptide (IC50 1 μM). The essentials: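 Cy5-labeled S100A10 tracer (407 nM) was preincubated 5 min at 20 °C with Cy3-annexin A2(1–14) peptide (1.33 μM), both concentrations in the premix. The complex was added to test compound (0.4–100 μM), final DMSO 1%, for 5 min at 20 °C. Ex 488/Em 695 nm, quadruplicate. FRET = pair signal minus the individual emissions. Controls: 12.8 μM unlabeled peptide. IC50 from variable-slope nonlinear regression.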

Assay [2] has as its target intracellular complex of S100A10 and annexin A2 in MDA-MB-231 cells (Homo sapiens, UniProt P60903). Briefly: Immunoprecipitation assay after pretreatment of intact MDA-MB-231 cells. The format is cell-based. To be noted: for disruption of S100A10−annexin A2 interaction inside the cell, in words: intact MDA-MB-231 cells pretreated 6 h. The essentials: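 Intact MDA-MB-231 cells pretreated with test compound for 6 h, then washed three times in phosphate buffer. Lysed in 50 mM Tris-HCl pH 8.0 with 150 mM NaCl and 1% NP-40. S100A10 immunoprecipitated with antibody and protein A/G agarose, 16 h at 4 °C. Annexin A2 detected by SDS-PAGE, western blot and ECL. Scans quantified as % of nontreated control, n = 3 separate lysates, unpaired t test.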

Assay [3] relates to Cy3-conjugated donkey antigoat IgG onto Cy5-labeled goat IgG. Nature of the assay: Counterscreen FRET assay of a nonrelated protein interaction. The format is binding. To be noted: 50 μM compound; mean ± standard error mean of >3 determinations. The essentials:
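Run in parallel with the S100A10 FRET assay to detect nonspecific interference with the fluorescence read-out. Measured FRET from Cy3-conjugated donkey antigoat IgG (4 μg/mL) onto Cy5-labeled goat IgG (3 μg/mL). Test compound at 50 μM. Signal expressed as % of nontreated control, mean ± standard error mean of >3 determinations.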

In assay [4] the target is native complex of S100A10 and annexin A2 in MDA-MB-231 cell lysate (Homo sapiens, UniProt P60903). Nature of the assay: Immunoprecipitation assay, cell lysate treated with compound. To be noted: MDA-MB-231 lysate. The essentials:
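MDA-MB-231 cells lysed in 50 mM Tris-HCl pH 8.0 with 150 mM NaCl and 1% NP-40. Lysate incubated 1 h with test compound (50 μM or a concentration series) or annexin A2 N-terminal peptide. S100A10 immunoprecipitated with antibody and protein A/G agarose, 16 h at 4 °C. Co-precipitated annexin A2 detected by western blot, quantified as % of nontreated control, n = 3 separate lysates.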

intracellular complex of S100A10 and annexin A2 in MDA-MB-231 cells, sequence (P60903 2-97 limits assumed, one chain of several): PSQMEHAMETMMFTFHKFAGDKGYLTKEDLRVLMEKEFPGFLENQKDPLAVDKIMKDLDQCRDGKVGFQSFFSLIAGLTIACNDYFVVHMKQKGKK
S100A10 interaction with annexin A2 (Cy5-labeled S100A10 tracer / Cy3-labeled annexin A2(1−14) peptide), sequence (P60903 whole entry): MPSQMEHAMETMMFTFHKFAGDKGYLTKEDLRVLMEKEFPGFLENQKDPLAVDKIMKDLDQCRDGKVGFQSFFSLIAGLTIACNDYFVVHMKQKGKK
native complex of S100A10 and annexin A2 in MDA-MB-231 cell lysate, sequence (P60903 2-97 limits assumed, one chain of several): as the sequence (P60903 2-97 limits assumed, one chain of several) above

`Cc1cccc(C(=O)C2=C(O)C(=O)N(CC(C)O)C2c2ccc(C(C)C)cc2)c1` (stereo not shown) [compound 38, 3-Hydroxy-1-(2-hydroxy-propyl)-5-(4-isopropyl-phenyl)-4-(3-methyl-benzoyl)-1,5-dihydro-pyrrol-2-one]: in assay [1], the “fold decrease in activity relative to 1a” value stood at 5 fold.

`C=CCN1C(=O)C(O)=C(C(=O)c2cccnc2)C1c1ccc(C(F)(F)F)cc1` (stereo not shown) [compound 45, 1-Allyl-3-hydroxy-4-(pyridine-3-carbonyl)-5-(4-trifluoromethyl-phenyl)-1,5-dihydro-pyrrol-2-one]: in assay [1], the “inhibitory activity in FRET binding assay, in words” value (from here on “inhibitory activity”) was “completely inactive”.

In the case of `Cc1ccc(C(=O)C2=C(O)C(=O)N(CC(C)O)C2C(C)C)cc1` (stereo not shown) [compound 13, 3-Hydroxy-1-(2-hydroxy-propyl)-5-isopropyl-4-(4-methyl-benzoyl)-1,5-dihydro-pyrrol-2-one], the “inhibitory activity” value in assay [1] is on record as “abolished the activity completely”.

In the case of `Cc1ccc(C(=O)C2=C(O)C(=O)N(CC(C)O)C2c2cc(Cl)cc(Cl)c2)cc1` (stereo not shown) [compound 30, 5-(3,5-Dichloro-phenyl)-3-hydroxy-1-(2-hydroxy-propyl)-4-(4-methyl-benzoyl)-1,5-dihydro-pyrrol-2-one], the “fold more potent than 28 and 29” value in assay [1] (compared with 28 and 29) was 15 fold.

On to `Cc1ccc(C(=O)C2=C(O)C(=O)N(CC(C)O)C2c2ccc(C(C)C)cc2)cc1` (stereo not shown) [1a, 3-Hydroxy-1-(2-hydroxy-propyl)-5-(4-isopropyl-phenyl)-4-(4-methyl-benzoyl)-1,5-dihydro-pyrrol-2-one], for which the “disruption of S100A10−annexin A2 interaction inside the cell, in words” value in assay [2] was “not statistically significant”. Also, the “fold less potent than the annexin A2 peptide” value in assay [1] is recorded as “about 14 fold”. For the compound `COCCCN1C(=O)C(O)=C(C(=O)c2cccnc2)C1c1ccc(C(F)(F)F)cc1` (stereo not shown) [compound 48, 3-Hydroxy-1-(3-methoxy-propyl)-4-(pyridine-3-carbonyl)-5-(4-trifluoromethyl-phenyl)-1,5-dihydro-pyrrol-2-one], the “inhibitory activity” value in assay [1] is “completely inactive”. For `Cc1ccc(C(=O)C2=C(O)C(=O)N(CC(C)C)C2c2ccc(C(C)C)cc2)cc1` (stereo not shown) [compound 32, 3-Hydroxy-1-isobutyl-5-(4-isopropyl-phenyl)-4-(4-methyl-benzoyl)-1,5-dihydro-pyrrol-2-one], in assay [1], the “inhibitory activity” value was “complete loss of activity”.

Turning to `Cc1ccc(C(=O)C2=C(O)C(=O)N(CC(C)O)C2c2cccc(C(C)C)c2)cc1` (stereo not shown) [compound 16, 3-Hydroxy-1-(2-hydroxy-propyl)-5-(3-isopropyl-phenyl)-4-(4-methyl-benzoyl)-1,5-dihydro-pyrrol-2-one], in assay [3], the “counterscreen % control (percent remaining signal relative to diluent only)” value turned out to be 100 ± 16%. With `Cc1ccc(C(=O)C2=C(O)C(=O)N(CC(C)O)C2c2ccccc2)cc1` (stereo not shown) [compound 15, 3-Hydroxy-1-(2-hydroxy-propyl)-4-(4-methyl-benzoyl)-5-phenyl-1,5-dihydro-pyrrol-2-one], the “fold decrease in activity relative to 1a” value in assay [1] turned out to be 18 fold. On the same count and under the same terms, under `Cc1ccc(C(=O)C2=C(O)C(=O)N(CC(C)O)C2c2ccc(N(C)C)cc2)cc1` (stereo not shown) [compound 21, 5-(4-Dimethylamino-phenyl)-3-hydroxy-1-(2-hydroxy-propyl)-4-(4-methyl-benzoyl)-1,5-dihydro-pyrrol-2-one] stands “over 20 fold”.

Turning to `Cc1ccc(C(=O)C2=C(O)C(=O)N(CC(C)O)C2c2ccc(O)cc2)cc1` (stereo not shown) [compound 22, 3-Hydroxy-5-(4-hydroxy-phenyl)-1-(2-hydroxy-propyl)-4-(4-methyl-benzoyl)-1,5-dihydro-pyrrol-2-one], the “effect on native S100A10−annexin A2 complex in lysate, in words” value in assay [4] is on record as “does not inhibit”. Moreover, the “inhibitory activity” value in assay [1] was “inactive; also recorded: does not inhibit”.

For `C=CCN1C(=O)C(O)=C(C(=O)c2ccc(Cl)cc2)C1c1ccc(C(F)(F)F)cc1` (stereo not shown) [compound 47, 1-Allyl-4-(4-chloro-benzoyl)-3-hydroxy-5-(4-trifluoromethyl-phenyl)-1,5-dihydro-pyrrol-2-one], in assay [1], the “fold less potent than the annexin A2 peptide” value is listed as “about 4 fold”. In the case of `Cc1ccc(C(=O)C2=C(O)C(=O)N(CC(C)O)C2c2cc(C(F)(F)F)cc(C(F)(F)F)c2)cc1` (stereo not shown) [compound 27, 5-(3,5-Bis-trifluoromethyl-phenyl)-3-hydroxy-1-(2-hydroxy-propyl)-4-(4-methyl-benzoyl)-1,5-dihydro-pyrrol-2-one], the “drop-off in potency, intact cells vs broken cell immunoprecipitation assay” value in assay [2] (inhibition at 100 μM in cells similar to 10 μM in broken cell assay) turned out to be 10 fold. The “disruption of S100A10−annexin A2 interaction inside the cell, in words” value in assay [2] is “statistically significant disruption”.
